Laboratory results as given in ChEMBL document CHEMBL1671735, “Genetic factors associated with elevated carbapenem resistance in KPC-producing Klebsiella pneumoniae” (2010).
≈ marks a conversion by molar mass, not a printed value.

Assays:
Assay type in all cases: functional
Klebsiella pneumoniae [1] = assay: Antimicrobial activity against OmpK35-deficient Carbapenem-resistant Klebsiella pneumoniae isolate AIS081072 expressing KPC beta lactamase by broth microdilution method
Klebsiella pneumoniae [2] = assay: Antimicrobial activity against OmpK35-deficient Carbapenem-resistant Klebsiella pneumoniae isolate AIS080792 expressing KPC beta lactamase by broth microdilution method
Klebsiella pneumoniae [3] = assay: Antimicrobial activity against OmpK35-deficient Carbapenem-resistant Klebsiella pneumoniae isolate AIS081042 expressing KPC beta lactamase by broth microdilution method
Klebsiella pneumoniae [4] = assay: Antimicrobial activity against OmpK35-deficient Carbapenem-resistant Klebsiella pneumoniae isolate ART2008136 expressing KPC beta lactamase by broth microdilution method
How it was run: (§1)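 The clinical K. pneumoniae isolates had been referred to CDC for susceptibility testing. bla_KPC was confirmed by PCR and subtyped by bidirectional sequencing of a 1,011-bp amplicon. Isolates were typed by PFGE of XbaI-digested DNA.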

Klebsiella pneumoniae [5] = assay: Antimicrobial activity against OmpK35-deficient Carbapenem-resistant Klebsiella pneumoniae isolate ART2008142 expressing KPC beta lactamase by broth microdilution method
Klebsiella pneumoniae [6] = assay: Antimicrobial activity against OmpK35-deficient Carbapenem-resistant Klebsiella pneumoniae isolate ART2008226 expressing KPC beta lactamase by broth microdilution method
Klebsiella pneumoniae [7] = assay: Antimicrobial activity against OmpK35-deficient Carbapenem-resistant Klebsiella pneumoniae isolate AIS080571 expressing KPC beta lactamase by broth microdilution method
Klebsiella pneumoniae [8] = assay: Antimicrobial activity against OmpK35-deficient Carbapenem-resistant Klebsiella pneumoniae isolate AIS070446 expressing KPC beta lactamase by broth microdilution method; how it was run: as §1
Klebsiella pneumoniae [9] = assay: Antimicrobial activity against OmpK35,OmpK36-deficient Carbapenem-resistant Klebsiella pneumoniae isolate ART2008027 expressing KPC beta lactamase by broth microdilution method
Klebsiella pneumoniae [10] = assay: Antimicrobial activity against OmpK35,OmpK36-deficient Carbapenem-resistant Klebsiella pneumoniae isolate ART2008141 expressing KPC beta lactamase by broth microdilution method
Klebsiella pneumoniae [11] = assay: Antimicrobial activity against OmpK35-deficient Carbapenem-resistant Klebsiella pneumoniae isolate HIP14474 expressing KPC beta lactamase by broth microdilution method
Klebsiella pneumoniae [12] = assay: Antimicrobial activity against Carbapenem-resistant Klebsiella pneumoniae isolate AIS081058 expressing KPC beta lactamase by broth microdilution method
Klebsiella pneumoniae [13] = assay: Antimicrobial activity against OmpK35-deficient Carbapenem-resistant Klebsiella pneumoniae isolate ART2008139 expressing KPC beta lactamase by broth microdilution method
Klebsiella pneumoniae [14] = assay: Antimicrobial activity against OmpK35-deficient Carbapenem-resistant Klebsiella pneumoniae isolate ART2008140 expressing KPC beta lactamase by broth microdilution method
Klebsiella pneumoniae [15] = assay: Antimicrobial activity against Carbapenem-resistant Klebsiella pneumoniae isolate ART2008028 expressing KPC beta lactamase by broth microdilution method
Klebsiella pneumoniae [16] = assay: Antimicrobial activity against OmpK35,OmpK36-deficient Carbapenem-resistant Klebsiella pneumoniae isolate ART2008135 expressing KPC beta lactamase by broth microdilution method
Klebsiella pneumoniae [17] = assay: Antimicrobial activity against OmpK35-deficient Carbapenem-resistant Klebsiella pneumoniae isolate ART2008143 expressing KPC beta lactamase by broth microdilution method
Klebsiella pneumoniae [18] = assay: Antimicrobial activity against OmpK35-deficient Carbapenem-resistant Klebsiella pneumoniae isolate ART2008026 expressing KPC beta lactamase by broth microdilution method
Klebsiella pneumoniae [19] = assay: Antimicrobial activity against OmpK35-deficient Carbapenem-resistant Klebsiella pneumoniae isolate AIS080949 expressing KPC beta lactamase by broth microdilution method
Klebsiella pneumoniae [20] = assay: Antimicrobial activity against OmpK35-deficient Carbapenem-resistant Klebsiella pneumoniae isolate ART2008138 expressing KPC beta lactamase by broth microdilution method
Klebsiella pneumoniae [21] = assay: Antimicrobial activity against OmpK35-deficient Carbapenem-resistant Klebsiella pneumoniae isolate ART2008137 expressing KPC beta lactamase by broth microdilution method; how it was run: as §1
Klebsiella pneumoniae [22] = assay: Antimicrobial activity against OmpK35-deficient Carbapenem-resistant Klebsiella pneumoniae isolate AIS070654 expressing KPC beta lactamase by broth microdilution method
Klebsiella pneumoniae [23] = assay: Antimicrobial activity against Carbapenem-resistant Klebsiella pneumoniae isolate ART2008024 expressing KPC beta lactamase by broth microdilution method
Klebsiella pneumoniae [24] = assay: Antimicrobial activity against Carbapenem-resistant Klebsiella pneumoniae isolate AIS080884 expressing KPC beta lactamase by broth microdilution method
Klebsiella pneumoniae [25] = assay: Antimicrobial activity against OmpK35-deficient Carbapenem-resistant Klebsiella pneumoniae isolate HIP14358 expressing KPC beta lactamase by broth microdilution method
Klebsiella pneumoniae [26] = assay: Antimicrobial activity against OmpK35-deficient Carbapenem-resistant Klebsiella pneumoniae isolate ART2008022 expressing KPC beta lactamase by broth microdilution method
Klebsiella pneumoniae [27] = assay: Antimicrobial activity against Carbapenem-resistant Klebsiella pneumoniae isolate HIP10924 expressing KPC beta lactamase by broth microdilution method

Compound	MIC (Klebsiella pneumoniae [1]) [µg/mL]	MIC (Klebsiella pneumoniae [2]) [µg/mL]	MIC (Klebsiella pneumoniae [3]) [µg/mL]	MIC (Klebsiella pneumoniae [4]) [µg/mL]	MIC (Klebsiella pneumoniae [5]) [µg/mL]	MIC (Klebsiella pneumoniae [6]) [µg/mL]	MIC (Klebsiella pneumoniae [7]) [µg/mL]	MIC (Klebsiella pneumoniae [8]) [µg/mL]	MIC (Klebsiella pneumoniae [9]) [µg/mL]	MIC (Klebsiella pneumoniae [10]) [µg/mL]	MIC (Klebsiella pneumoniae [11]) [µg/mL]	MIC (Klebsiella pneumoniae [12]) [µg/mL]	MIC (Klebsiella pneumoniae [14]) [µg/mL]	MIC (Klebsiella pneumoniae [15]) [µg/mL]	MIC (Klebsiella pneumoniae [16]) [µg/mL]	MIC (Klebsiella pneumoniae [18]) [µg/mL]	MIC (Klebsiella pneumoniae [20]) [µg/mL]	MIC (Klebsiella pneumoniae [21]) [µg/mL]	MIC (Klebsiella pneumoniae [22]) [µg/mL]	MIC (Klebsiella pneumoniae [23]) [µg/mL]	also measured
C[C@@H](O)[C@H]1C(=O)N2C(C(=O)O)=C(S[C@@H]3CN[C@H](C(=O)Nc4cccc(C(=O)O)c4)C3)[C@H](C)[C@H]12	8 (≈ 16.8 µM)	64 (≈ 135 µM)	256 (≈ 538 µM)	16 (≈ 33.6 µM)	8 (≈ 16.8 µM)	< 0.5	256 (≈ 538 µM)	4 (≈ 8.41 µM)	1020 (≈ 2150 µM)	256 (≈ 538 µM)	16 (≈ 33.6 µM)	2 (≈ 4.21 µM)	8 (≈ 16.8 µM)	8 (≈ 16.8 µM)	1020 (≈ 2150 µM)	256 (≈ 538 µM)	128 (≈ 269 µM)	16 (≈ 33.6 µM)	2 (≈ 4.21 µM)	128 (≈ 269 µM)	MIC (Klebsiella pneumoniae [13]): 16 µg/mL (≈ 33.6 µM); MIC (Klebsiella pneumoniae [17]): 64 µg/mL (≈ 135 µM); MIC (Klebsiella pneumoniae [19]): 64 µg/mL (≈ 135 µM); MIC (Klebsiella pneumoniae [24]): 8 µg/mL (≈ 16.8 µM); MIC (Klebsiella pneumoniae [25]): 64 µg/mL (≈ 135 µM); MIC (Klebsiella pneumoniae [26]): 32 µg/mL (≈ 67.3 µM); MIC (Klebsiella pneumoniae [27]): 4 µg/mL (≈ 8.41 µM)
C[C@@H](O)[C@H]1C(=O)N2C(C(=O)O)=C(SCCNC=N)C[C@H]12 [IMIPENEM ANHYDROUS]	2 (≈ 6.68 µM)	32 (≈ 107 µM)	64 (≈ 214 µM)	8 (≈ 26.7 µM)	< 1	< 1	128 (≈ 428 µM)	4 (≈ 13.4 µM)	512 (≈ 1710 µM)	256 (≈ 855 µM)	8 (≈ 26.7 µM)	1 (≈ 3.34 µM)	4 (≈ 13.4 µM)	4 (≈ 13.4 µM)	512 (≈ 1710 µM)	64 (≈ 214 µM)	32 (≈ 107 µM)	4 (≈ 13.4 µM)	4 (≈ 13.4 µM)	32 (≈ 107 µM)	MIC (Klebsiella pneumoniae [13]): 32 µg/mL (≈ 107 µM); MIC (Klebsiella pneumoniae [17]): 8 µg/mL (≈ 26.7 µM); MIC (Klebsiella pneumoniae [19]): 32 µg/mL (≈ 107 µM); MIC (Klebsiella pneumoniae [24]): 2 µg/mL (≈ 6.68 µM); MIC (Klebsiella pneumoniae [25]): 32 µg/mL (≈ 107 µM); MIC (Klebsiella pneumoniae [26]): 8 µg/mL (≈ 26.7 µM); MIC (Klebsiella pneumoniae [27]): 4 µg/mL (≈ 13.4 µM)
C[C@@H](O)[C@H]1C(=O)N2C(C(=O)O)=C(S[C@@H]3CN[C@H](C(=O)N(C)C)C3)[C@H](C)[C@H]12 [MEROPENEM]	2 (≈ 5.22 µM)	32 (≈ 83.4 µM)	128 (≈ 334 µM)	8 (≈ 20.9 µM)	4 (≈ 10.4 µM)	< 0.25	128 (≈ 334 µM)	4 (≈ 10.4 µM)	512 (≈ 1340 µM)	256 (≈ 668 µM)	8 (≈ 20.9 µM)	4 (≈ 10.4 µM)	2 (≈ 5.22 µM)	8 (≈ 20.9 µM)	256 (≈ 668 µM)	64 (≈ 167 µM)	32 (≈ 83.4 µM)	8 (≈ 20.9 µM)	1 (≈ 2.61 µM)	64 (≈ 167 µM)	MIC (Klebsiella pneumoniae [27]): 4 µg/mL (≈ 10.4 µM)
